System: MS2 coat protein
Test: apparent Kd, MS2 coat protein; higher = weaker binding; RNA-MaP array; FMN 200 µM where present
Procedure, shortened: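 SNAP-549-labelled MS2 coat protein, doubled from 0.7 or 1.5 nM to 3 µM, was titrated over designs transcribed by stalled E. coli RNA polymerase on Illumina sequencing-chip clusters. Titrations were run without and then with constant ligand in 100 mM Tris-HCl pH 7.5, 80 mM KCl, 4 mM MgCl2, BSA, DTT, yeast tRNA and Tween-20. The apparent Kd is the median of filtered per-cluster fits to green signal normalised to red-channel RNA signal and control-cluster median Fmax.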

[1] = designed as: OFF switch for flavin mononucleotide, no ligand
[2] = ligand present: flavin mononucleotide, designed as: OFF switch for flavin mononucleotide
[3] = designed as: ON switch for flavin mononucleotide, no ligand
[4] = ligand present: flavin mononucleotide, designed as: ON switch for flavin mononucleotide

Row | Sequence | apparent Kd [1] | apparent Kd [2] | apparent Kd [3] | apparent Kd [4]
1 | GGAUAGGACAGAGGAUAUACGUGCUAGAGAUACUAGCAAAAUUUCUUCACAUGAGGAUCACCCAUGUAGAAGGCUGUCCUAUCG | 4.55 nM | 5.6 nM | – | –
2 | GGAUAGGACAGAGGAUAUACGUGCUAGAGAUACUAGCAGAAUUUCCUCACAUGAGGAUCACCCAUGUAGAAGGCUGUCCUAUCG | 12.2 nM | 216 nM | – | –
3 | GGAUAGUGUCGUUAUCCGUAGCGAACAUGAGGAUCACCCAUGUAGGAUAUGUUAUUAAACUAAUAACAGAAGGGCGUUGGUCUC | 121 nM | 147 nM | – | –
4 | GGAUAUGUCGUCUACAUGAGGAUCACCCAUGUCGAUAGACAUGAGGAUAUCGAUAAGAAUUGUAUCGAGAAGGUAUGUAGGUCC | – | – | 23 nM | 30.2 nM
5 | GGAUCGAGUGUGAGGAUAUACCUAUGGAUACAUAGGUAGAAGGCACAUGAGGAUCACCCAUGUGUUCCCGGUCC | 43.4 nM | 368 nM | – | –
6 | GGAUCGAGUGUGAGGAUAUGCUGGUCCUUGGAUCAGCAGAAGGCACAUGAGGAUCACCCAUGUGAAAACGGUCC | 26.6 nM | 189 nM | – | –
7 | GGAUCGAUAGUGAGGAUAUACCACUGGAUACAGUGGUAGAAGGCACAUGAGGAUCACCCAUGUCCUAACGAUCC | 20.6 nM | 99.4 nM | – | –
8 | GGAUCGAUGUAGAAGGCUGUCUUAAAAUAGGACAGAGGAUAUACAUGAGGAUCACCCAUGUACUCCUUUAAAAUGAUCCAAAUA | 5.81 nM | 9.65 nM | – | –
9 | GGAUGACAAAGUCAUCCAAAUCGAACAUGAGGAUCACCCAUGUAGGAUAUGCAACUCAAAGAGUUGCAGAAGGACAUGUGCUUU | 40.9 nM | 172 nM | – | –
10 | GGAUGACAAAGUCAUCCAAAUCGAACAUGAGGAUCACCCAUGUAGGAUAUGCUACUCAAAGAGUAGCAGAAGGACAUGUGCUUU | 37.1 nM | 196 nM | – | –
11 | GGAUGACAAAGUCAUCCAAAUCGAACAUGAGGAUCACCCAUGUAGGAUAUGCUACUGAAACAGUAGCAGAAGGACAUGUGCUUU | 35.3 nM | 187 nM | – | –
12 | GGAUGACAAAGUCAUCCAUAACGAACAUGAGGAUCACCCAUGUAGGAUAUGCUAGUCAAAGACUAGCAGAAGGACAUGUGUCUU | 36.4 nM | 146 nM | – | –
13 | GGAUGACAAAGUCAUCCCGCUUUGACAUGAGGAUCACCCAUGUAGGAUAUAUUAAUCAAAGAUUAAUAGAAGGACAUGUUUCUG | 72.4 nM | 174 nM | – | –
14 | GGAUGACAUAGUCAUCCUUAACGAACAUGAGGAUCACCCAUGUAGGAUAUGCUACUCAAAGAGUAGCAGAAGGGUAUGUGUCUU | 53.6 nM | 56.3 nM | – | –
15 | GGAUGACAUAGUCAUCUUUAACGAACAUGAGGAUCACCCAUGUAGGAUAUGCUACUCAACGAGUAGCAGAAGGACAUGUGUCUU | 25.9 nM | 127 nM | – | –
16 | GGAUGAGCAAUAGGAUAUGCUGGGAUUGAAUGGGUAGAAGGAUUUCUAGUGGUAAAGACAUGAGGAUCACCCAUGUCGCGGCCC | – | – | 45.7 nM | 45.2 nM
17 | GGAUUACAUGAGGAUCACCCAUGUAGAAGGCGCCUGGGAGACCAGCGCGAGGUAGAAGACCCGGGCGAGGAUAUACAGGAGGGC | 25.5 nM | 56.4 nM | – | –
18 | GGAUUACAUGAGGAUCACCCAUGUGAGGAUAUCGAUGUCCUGGGUGGAGUGCGGGACUCGAGAAGGCACUUGGA | 60.5 nM | 229 nM | – | –
19 | GGAUUACAUGAGGAUCACCCAUGUGAGGAUAUCGAUGUCCUGUGUGGAGUGCGGGACUCGAGAAGGCACUUGGA | 43.8 nM | 219 nM | – | –
20 | GGCAAGUGAGGAUAUCACCACGGCGUGGGCACCACGGCCAGUGAGAAGGCACAUGAGGAUCACCCAUGUGAUCA | 88 nM | 541 nM | – | –
21 | GGCAGCUCAGGAUAUAGUUAAAACGACAUGAGGAUCACCCAUGUGACUGAUAUGCGGCGCCUAGAAGGGAGGUGCC | 18.9 nM | 18.2 nM | – | –
22 | GGCCCGGGAGGAUAUACAUGAGGAUCACCCAUGUGCUUGAGCUUGAUCGAGUUCGAGUGUAGAAGGCCCGGGCC | 14 nM | 21.8 nM | – | –
23 | GGCGACCUAGGAUAUACAUGAGGAUCACCCAUGUUUAUCUAUUAGAUGAAGACGGGUUGUAGAAGGAGGAUAUU | 15.5 nM | 18.2 nM | – | –

From the EternaBench riboswitch data
